Test results: ChEMBL document CHEMBL2413051, “Antibacterial activity of quinoxalines, quinazolines, and 1,5-naphthyridines” (2013)
≈ marks a conversion by molar mass, not a printed value. Calls of active or inactive are those of the source. The calls are words filed in the database; no cut-off is given here.

Experiments:
Enterococcus faecalis [1] = experiment: microbe, parasite or virus in culture; format: functional; settings: ATCC 19433
[2] = biological target: T1, Cell division protein FtsZ (Staphylococcus aureus) (UniProt P0A031); experiment: Stimulation of purified Staphylococcus aureus FtsZ polymerization at 40 ug/ml by microtiter plate based light-scattering assay in presence of 10 mM depolymerizing agent GDP
T1 sequence (whole entry): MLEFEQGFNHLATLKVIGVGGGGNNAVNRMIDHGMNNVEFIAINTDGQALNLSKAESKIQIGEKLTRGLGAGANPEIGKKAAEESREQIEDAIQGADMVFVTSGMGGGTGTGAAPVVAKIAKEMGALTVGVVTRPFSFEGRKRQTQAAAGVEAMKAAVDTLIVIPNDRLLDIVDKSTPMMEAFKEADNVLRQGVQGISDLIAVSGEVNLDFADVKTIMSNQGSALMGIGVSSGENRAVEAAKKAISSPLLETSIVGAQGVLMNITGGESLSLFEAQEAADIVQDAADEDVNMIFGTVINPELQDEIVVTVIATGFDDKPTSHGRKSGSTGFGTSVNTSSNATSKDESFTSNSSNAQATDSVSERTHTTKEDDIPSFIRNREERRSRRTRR

Staphylococcus aureus [3] = experiment: microbe, parasite or virus in culture; format: functional; settings: 8325-4
Staphylococcus aureus [4] = experiment: microbe, parasite or virus in culture; format: functional; settings: ATCC 33591
Enterococcus faecalis [5] = experiment: microbe, parasite or virus in culture; format: functional; settings: ATCC 51575
Staphylococcus aureus [6] = experiment: Ratio of MBC to MIC for methicillin-resistant Staphylococcus aureus ATCC 33591; format: functional
In short: (§1)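 Ratio of MBC to MIC, both in µg/mL. MIC was found by CLSI broth microdilution as the lowest concentration giving ≥90% growth inhibition. MBC was found by a previously described method. Per CLSI, a ratio of 1–2 is read as bactericidal and ≥8 as bacteriostatic.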

Enterococcus faecalis [7] = experiment: Ratio of MBC to MIC for vancomycin-resistant Enterococcus faecalis ATCC 51575; format: functional
In short: as §1

Enterococcus faecalis [8] = experiment: Bactericidal activity against vancomycin-resistant Enterococcus faecalis ATCC 51575; format: functional
Staphylococcus aureus [9] = experiment: Bactericidal activity against methicillin-sensitive Staphylococcus aureus 8325-4; format: functional
In short: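 MBC against MSSA strain 8325-4, determined per a previously described method; paired MIC by CLSI broth microdilution, MIC being lowest concentration giving ≥90% growth inhibition.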

Staphylococcus aureus [10] = experiment: Ratio of MBC to MIC for methicillin-sensitive Staphylococcus aureus 8325-4; format: functional
[11] = biological target: T1, Cell division protein FtsZ (Staphylococcus aureus); experiment: Stimulation of purified Staphylococcus aureus FtsZ polymerization at 80 ug/ml by microtiter plate based light-scattering assay
Staphylococcus aureus [12] = experiment: Bactericidal activity against methicillin-resistant Staphylococcus aureus ATCC 33591; format: functional
[13] = biological target: T1, Cell division protein FtsZ (Staphylococcus aureus); experiment: Stimulation of purified Staphylococcus aureus FtsZ polymerization at 40 ug/ml by microtiter plate based light-scattering assay

Compound | MIC (Enterococcus faecalis [1]) [µg/mL] | Activity [2] | MIC (Staphylococcus aureus [3]) [µg/mL] | MIC (Staphylococcus aureus [4]) [µg/mL] | MIC (Enterococcus faecalis [5]) [µg/mL] | Ratio (Staphylococcus aureus [6]) | Ratio (Enterococcus faecalis [7]) | MBC (Enterococcus faecalis [8]) [µg/mL] | MBC (Staphylococcus aureus [9]) [µg/mL] | Ratio (Staphylococcus aureus [10]) | Activity [11] | MBC (Staphylococcus aureus [12]) [µg/mL] | Activity [13]
CC(C)(C)c1ccc(-c2cc(C(=O)NCCN)cc(-c3cnc4ccccc4n3)c2)cc1 | 8 (≈ 18.8 µM) | Active | 4 (≈ 9.42 µM) | 4 (≈ 9.42 µM) | 8 (≈ 18.8 µM) | – | – | – | – | – | – | – | –
CC(C)(C)c1ccc(-c2ccnc3c(CNC(=N)N)ccnc23)cc1 | 32 (≈ 96 µM) | Active | 8 (≈ 24 µM) | 8 (≈ 24 µM) | 64 (≈ 192 µM) | 2 | 1 | 64 (≈ 192 µM) | 8 (≈ 24 µM) | 1 | Active | 16 (≈ 48 µM) | –
Fc1cccc(-c2cnc3ccccc3n2)c1 | > 64 | Active | > 64 | > 64 | > 64 | – | – | – | – | – | – | – | –
Cc1onc(-c2ccccc2)c1C(=O)N[C@@H]1C(=O)N2[C@@H]1SC(C)(C)[C@@H]2C(=O)O [OXACILLIN] | 8 (≈ 19.9 µM) | – | 0.06 (≈ 0.149 µM) | > 64 | > 64 | – | – | – | – | – | – | – | –
CC(C)(C)c1ccc(-c2ncnc3c(CNC(=N)N)cccc23)cc1 | 32 (≈ 96 µM) | Active | 4 (≈ 12 µM) | 8 (≈ 24 µM) | 32 (≈ 96 µM) | – | 2 | 64 (≈ 192 µM) | 8 (≈ 24 µM) | 2 | Active | 16 (≈ 48 µM) | –
C[n+]1cc(-c2cccc(C(C)(C)C)c2)nc2ccccc21.[I-] | 8 | Active | 2 | 2 | 16 | – | 4 | 64 | 16 | 8 | – | 16 | inactive
CC(=N)NCc1cccc2c(-c3ccc(C(C)(C)C)cc3)ncnc12 | 64 (≈ 193 µM) | Active | 32 (≈ 96.3 µM) | 64 (≈ 193 µM) | 64 (≈ 193 µM) | – | – | – | – | – | – | – | –
COC(=O)c1cc(-c2ccc(C(C)(C)C)cc2)cc(-c2cnc3ccccc3n2)c1 | > 64 | Active | > 64 | > 64 | > 64 | – | – | – | – | – | – | – | –
CC(C)(C)c1ccc(-c2cc(C(=O)NCCO)cc(-c3cnc4ccccc4n3)c2)cc1 | > 64 | Active | > 64 | > 64 | > 64 | – | – | – | – | – | – | – | –
c1ccc2nccnc2c1 [QUINOXALINE] | > 64 | Active | > 64 | > 64 | > 64 | – | – | – | – | – | – | – | –
C[n+]1cc(-c2cc(C(=O)NCCO)cc(-c3ccc(C(C)(C)C)cc3)c2)nc2ccccc21.[I-] | 8 | Active | 4 | 4 | 8 | – | – | – | – | – | – | – | –
CN(C)[C@@H]1C(O)=C(C(N)=O)C(=O)[C@@]2(O)C(O)=C3C(=O)c4c(O)cccc4[C@@](C)(O)[C@H]3C[C@@H]12 [TETRACYCLINE] | 0.5 (≈ 1.13 µM) | – | 0.06 (≈ 0.135 µM) | 64 (≈ 144 µM) | > 64 | – | – | – | – | – | – | – | –
CC(C)(C)c1cccc(-c2cnc3ccccc3n2)c1 | > 64 | Active | > 64 | > 64 | > 64 | – | – | – | – | – | – | – | –
CC(C)(C)c1ccc(-c2cnc3c(CNC(=N)N)cccc3n2)cc1 | 8 (≈ 24 µM) | Active | 4 (≈ 12 µM) | 4 (≈ 12 µM) | 16 (≈ 48 µM) | 2 | 1 | 16 (≈ 48 µM) | 4 (≈ 12 µM) | 1 | – | 8 (≈ 24 µM) | Active
CC(C)(C)c1ccc(-c2cc(C(N)=O)cc(-c3cnc4ccccc4n3)c2)cc1 | > 64 | Active | > 64 | > 64 | > 64 | – | – | – | – | – | – | – | –
CC(C)(C)c1cccc(-c2cnc3c(CNC(=N)N)cccc3n2)c1 | 8 (≈ 24 µM) | Active | 4 (≈ 12 µM) | 4 (≈ 12 µM) | 16 (≈ 48 µM) | 2 | 2 | 32 (≈ 96 µM) | 4 (≈ 12 µM) | 1 | – | 8 (≈ 24 µM) | Active

Compound | MIC (Enterococcus faecalis [1]) [µg/mL] | Activity [2] | MIC (Staphylococcus aureus [3]) [µg/mL] | MIC (Staphylococcus aureus [4]) [µg/mL] | MIC (Enterococcus faecalis [5]) [µg/mL] | Ratio (Staphylococcus aureus [6]) | Ratio (Enterococcus faecalis [7]) | MBC (Enterococcus faecalis [8]) [µg/mL] | MBC (Staphylococcus aureus [9]) [µg/mL] | Ratio (Staphylococcus aureus [10]) | Activity [11] | MBC (Staphylococcus aureus [12]) [µg/mL] | Activity [13]
C[n+]1cc(-c2cccc(F)c2)nc2ccccc21.[I-] | 32 | Active | 2 | 4 | 32 | – | – | – | – | – | – | – | –
CC(C)(C)c1ccc(-c2cnc3ccccc3n2)cc1 | > 64 | Active | > 64 | > 64 | > 64 | – | – | – | – | – | – | – | –
CC[C@H]1OC(=O)[C@H](C)[C@@H](O[C@H]2C[C@@](C)(OC)[C@@H](O)[C@H](C)O2)[C@H](C)[C@@H](O[C@@H]2O[C@H](C)C[C@H](N(C)C)[C@H]2O)[C@](C)(O)C[C@@H](C)C(=O)[C@H](C)[C@@H](O)[C@]1(C)O [ERYTHROMYCIN] | 1 (≈ 1.36 µM) | – | 0.13 (≈ 0.177 µM) | > 64 | > 64 | – | – | – | 32 (≈ 43.6 µM) | – | – | – | –
c1ccc(-c2cnc3ccccc3n2)cc1 | > 64 | Active | > 64 | > 64 | > 64 | – | – | – | – | – | – | – | –
C[n+]1cc(-c2ccc(C(C)(C)C)cc2)nc2ccccc21.[I-] | 16 | Active | 0.5 | 1 | 16 | – | 4 | 64 | 8 | 16 | – | 16 | –
CC(C)(C)c1ccc(-c2cccc3c(CNC(=N)N)ncnc23)cc1 | > 64 | Active | 16 (≈ 48 µM) | 64 (≈ 192 µM) | > 64 | – | – | – | – | – | – | – | –
COC(=O)c1cc(-c2ccc(C(C)(C)C)cc2)cc(-c2c[n+](C)c3ccccc3n2)c1.[I-] | 4 | Active | 1 | 1 | 4 | – | – | – | – | – | – | – | –
CC(C)(C)c1ccc(-c2ccnc3c(CN)ccnc23)cc1 | > 64 | Active | > 64 | > 64 | > 64 | – | – | – | – | – | – | – | –
c1ccc(-c2cccc(-c3cnc4ccccc4n3)c2)cc1 | > 64 | Active | > 64 | > 64 | > 64 | – | – | – | – | – | – | – | –
C[n+]1cc(-c2cc(C(N)=O)cc(-c3ccc(C(C)(C)C)cc3)c2)nc2ccccc21.[I-] | 4 | Active | 2 | 2 | 4 | – | – | – | – | – | – | – | –
C[n+]1ccnc2ccccc21.[I-] | > 64 | Active | 32 | > 64 | > 64 | – | – | – | – | – | – | – | –
C[n+]1cc(-c2cccc(-c3ccccc3)c2)nc2ccccc21.[I-] | 8 | Active | 0.5 | 0.5 | 8 | – | 8 | 64 | 4 | 8 | – | 4 | inactive
CN[C@H](CC(C)C)C(=O)N[C@H]1C(=O)N[C@@H](CC(N)=O)C(=O)N[C@H]2C(=O)N[C@H]3C(=O)N[C@H](C(=O)N[C@H](C(=O)O)c4cc(O)cc(O)c4-c4cc3ccc4O)[C@H](O)c3ccc(c(Cl)c3)Oc3cc2cc(c3O[C@@H]2O[C@H](CO)[C@@H](O)[C@H](O)[C@H]2O[C@H]2C[C@](C)(N)[C@H](O)[C@H](C)O2)Oc2ccc(cc2Cl)[C@H]1O [VANCOMYCIN] | 1 (≈ 0.69 µM) | – | – | – | > 64 | – | – | – | 1 (≈ 0.69 µM) | – | – | 4 (≈ 2.76 µM) | –
CCC[C@@H]1C[C@@H](C(=O)N[C@@H]([C@H]2O[C@H](SC)[C@H](O)[C@@H](O)[C@H]2O)[C@H](C)Cl)N(C)C1 [CLINDAMYCIN] | 2 (≈ 4.71 µM) | – | 0.03 (≈ 0.0706 µM) | > 64 | > 64 | – | – | – | – | – | – | – | –
C[n+]1cc(-c2ccccc2)nc2ccccc21.[I-] | 32 | Active | 4 | 8 | > 64 | – | – | – | – | – | – | – | –
CC(C)(C)c1ccc(-c2ncnc3c(CN)cccc23)cc1 | 64 (≈ 220 µM) | Active | 32 (≈ 110 µM) | 64 (≈ 220 µM) | 64 (≈ 220 µM) | – | – | – | – | – | – | – | –
